Shown are actives, neighbours in structure and some others; about 2.5% of the full set was active somewhere.
NadD inh – inhibitors of Staphylococcus aureus NadD. 360,000 tested, 0.78% active. AID 602399. purified NadD enzyme, colorimetric absorbance read-out. inhibition, % at 20 µM; in the data active means inhibition above about 26%
SENP1 inh – inhibitors of human SENP1 SUMO protease catalytic domain; Q9P0U3; recombinant SENP1 catalytic domain, CyPet-SUMO1-YPet FRET cleavage; inhibition, % at 10 µM; 360,000 tested, 0.21% active; AID 624204;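 active means inhibition at least 30% at 10 µM, raw YFP signal under a set limit, fluorescence ratio 0.5 to 1.5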;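 further: 0% = enzyme with DMSO and 100% = no enzyme wells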
Target sequence (Q9P0U3 419-644 limits assumed): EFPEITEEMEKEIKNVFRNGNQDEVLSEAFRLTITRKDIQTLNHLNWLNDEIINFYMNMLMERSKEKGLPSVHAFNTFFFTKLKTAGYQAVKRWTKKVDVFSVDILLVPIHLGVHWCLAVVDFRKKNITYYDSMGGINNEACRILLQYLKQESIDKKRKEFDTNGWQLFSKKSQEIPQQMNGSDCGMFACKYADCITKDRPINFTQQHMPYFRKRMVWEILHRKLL
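Compound: 10 µM single point, 0.5% DMSO; Test system: hSENP1 catalytic domain, recombinant; Timing: 50 min reaction at room temperature; Technique: FRET, CFP and YFP emission; Control set: no-enzyme wells low, DMSO-plus-enzyme wells high control.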
Beta2AR agonist – activates human beta-2 adrenergic receptor causing internalization. P07550. Am2.2-beta2AR cells, FAP receptor internalization, flow cytometry. 340,000 tested, 0.43% active. response, % (no concentration beside the values). AID 504454;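 active means response above a set limit, near 3 SD of response in nonfluorescent compounds, cut at about 42% in these data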
Target sequence (P07550 whole entry, looked up): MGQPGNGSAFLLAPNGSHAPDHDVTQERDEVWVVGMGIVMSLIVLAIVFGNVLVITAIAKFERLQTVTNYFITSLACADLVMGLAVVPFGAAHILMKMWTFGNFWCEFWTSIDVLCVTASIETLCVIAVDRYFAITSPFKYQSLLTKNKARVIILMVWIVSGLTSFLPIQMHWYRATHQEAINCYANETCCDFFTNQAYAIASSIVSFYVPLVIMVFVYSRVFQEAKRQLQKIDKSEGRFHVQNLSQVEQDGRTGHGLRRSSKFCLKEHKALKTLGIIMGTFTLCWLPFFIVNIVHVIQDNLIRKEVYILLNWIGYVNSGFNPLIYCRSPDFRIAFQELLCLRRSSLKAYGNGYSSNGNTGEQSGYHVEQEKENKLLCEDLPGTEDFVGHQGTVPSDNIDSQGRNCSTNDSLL
ABHD5 PLIN5 PPI – inhibitors of human ABHD5-perilipin-5 interaction. Split G. princeps luciferase complementation, luminescence, 4 h. inhibition, % at 4 µM. 360,000 tested, 0.78% active;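 active means inhibition above the mean inhibition across every tested compound plus 3 SD, cut at about 22% in these data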;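 further: 0% = DMSO only wells and the 100% control is not disclosed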
GRK2 aptamer HTS – human GRK2 inhibition via aptamer displacement; P25098; bead flow cytometry, FAM-aptamer displacement from GRK2; inhibition of aptamer binding, % at 10 µM; 330,000 tested, 0.59% active; AID 488847;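 active means inhibition of aptamer binding above 40%, roughly 3 SD of noise, on plates passing a quality check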;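 further: median bead fluorescence of bound FAM aptamer so fluorescent compounds give negative values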
ABHD5-PLIN5 conf – confirmation of human ABHD5-PLIN5 interaction inhibitors; shares compounds with ABHD5 PLIN5 PPI; biochemical ABHD5-PLIN5 interaction, luminescence; 2,200 tested, 67% active; AID 651612; inhibition, % at 4 µM; in the data active means inhibition above about 23%;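 further: 0% = DMSO vehicle wells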
HNF4 counter – active in HNF4 split-luciferase counter-screen for ABHD5-PLIN5 inhibitors; shares compounds with ABHD5 PLIN5 PPI; HNF4 dimerization, luminescence, biochemical; inhibition, % at 4 µM; 2,200 tested, 77% active; AID 651674;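 active means mean inhibition across replicate wells exceeding the computed hit threshold, cut at about 13% in these data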;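 further: light from luciferase halves that rejoin when HNF4 fusion proteins dimerize; 0% = DMSO only wells and the 100% control is not given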
An asterisk follows results filed as active.

What do the screens show for `Cc1cc(NC(=O)Nc2ccc(F)cc2F)n(C)n1`?
NadD inh: 6.9; SENP1 inh: 2.4; Beta2AR agonist: 3.4; ABHD5 PLIN5 PPI: 43.5*; GRK2 aptamer HTS: 1.0; ABHD5-PLIN5 conf: -3.6; HNF4 counter: 4.0

How did Cn1cc(CN2CCC(C(=O)NC(c3ccc(F)cc3)c3ccc4ccccc4n3)CC2)c2ccccc21 (stereo not drawn) do in these assays?
NadD inh: 10.1; SENP1 inh: 2.3; ABHD5 PLIN5 PPI: 23.6*; ABHD5-PLIN5 conf: 12.1; HNF4 counter: 11.1

Results for CCOc1ccc(NC(=O)CN(C)C(=O)C2CC(=O)N(Cc3ccco3)C2)cc1OCC (stereo not drawn) ?
NadD inh: 2.3; SENP1 inh: -1.5; Beta2AR agonist: 1.0; ABHD5 PLIN5 PPI: 23.3*; GRK2 aptamer HTS: 5.0; ABHD5-PLIN5 conf: 28.6*; HNF4 counter: 23.7*

What do the screens show for `CCOC(=O)c1c(C)[nH]c(C)c1C(=O)COC(=O)c1cccs1`?
NadD inh: -2.0; SENP1 inh: -1.6; Beta2AR agonist: -10.9; ABHD5 PLIN5 PPI: 7.2; GRK2 aptamer HTS: 22.0

Results for COc1ccc(-c2nnc(Nc3nc4c(OC)cccc4s3)o2)c(OC)c1 ?
NadD inh: 2.6; SENP1 inh: -10.5; Beta2AR agonist: -2.5; ABHD5 PLIN5 PPI: 8.9; GRK2 aptamer HTS: 2.0

Results for O=C(CC(Sc1ccc(Br)cc1)C(=O)O)c1ccc(F)cc1 (stereo not drawn) ?
NadD inh: -4.4; SENP1 inh: 1.3; Beta2AR agonist: 6.8; ABHD5 PLIN5 PPI: 66.1*; GRK2 aptamer HTS: 6.0; ABHD5-PLIN5 conf: 41.5*; HNF4 counter: 79.6*

What do the screens show for `Cc1ccc(CNC(=O)CCS(=O)(=O)c2ccc3c(c2)oc(=O)n3C)cc1`?
NadD inh: 2.4; SENP1 inh: 1.0; Beta2AR agonist: -7.5; ABHD5 PLIN5 PPI: -9.0; GRK2 aptamer HTS: 0.0

Results for CC(C)N(C)C1=CC(=O)C(N(C)C(C)C)=CC1=O ?
NadD inh: 0.7; SENP1 inh: -14.6; Beta2AR agonist: -4.1; ABHD5 PLIN5 PPI: -12.5

Results for CCC[C@@H](CN1CCC[C@H]1CN1C(N)=NC[C@H]1CC(C)C)N1C[C@@H]([C@H](C)CC)N(CCc2ccc(Cl)c(Cl)c2)C1=N ?
NadD inh: 5.6; SENP1 inh: 0.2; Beta2AR agonist: -0.9; ABHD5 PLIN5 PPI: 20.4; GRK2 aptamer HTS: 0.0

How did O=C(/C=C/c1cccc(OCc2ccccc2)c1)c1cccnc1 do in these assays?
NadD inh: -3.5; SENP1 inh: -1.2; Beta2AR agonist: -7.5; ABHD5 PLIN5 PPI: 36.2*; GRK2 aptamer HTS: 0.0; ABHD5-PLIN5 conf: 61.0*; HNF4 counter: 69.7*

What do the screens show for `N#Cc1ccc(CN2CCN(C(=O)CN3C(=O)NC4(CCCC4)C3=O)CC2)cc1`?
NadD inh: -4.9; SENP1 inh: 0.1; Beta2AR agonist: -6.5; ABHD5 PLIN5 PPI: 3.7

How did COc1cc(C(CC(=O)Nc2ccccn2)N2Cc3ccccc3C2=O)cc(OC)c1OC (stereo not drawn) do in these assays?
NadD inh: 3.3; SENP1 inh: -2.0; Beta2AR agonist: -26.5; ABHD5 PLIN5 PPI: -1.8; GRK2 aptamer HTS: 0.0

Results for CC(/C=C/c1cccc([N+](=O)[O-])c1)=N/NC(=O)c1cccnc1 ?
NadD inh: 3.8; SENP1 inh: -0.1; Beta2AR agonist: 1.1; ABHD5 PLIN5 PPI: 28.9*; GRK2 aptamer HTS: 1.0; ABHD5-PLIN5 conf: 20.2; HNF4 counter: 15.7*

How did CC(NC(=O)/C(C#N)=C/c1ccco1)c1ccccc1 (stereo not drawn) do in these assays?
NadD inh: -2.1; SENP1 inh: 3.0; Beta2AR agonist: 3.5; ABHD5 PLIN5 PPI: -0.2; GRK2 aptamer HTS: 0.0

Results for O=S(=O)(c1ccc2c(c1)C(O)c1ccccc1CC2)C(F)(F)F (stereo not drawn) ?
NadD inh: -7.8; SENP1 inh: 0.0; Beta2AR agonist: -11.9; ABHD5 PLIN5 PPI: -9.8; GRK2 aptamer HTS: 0.0

Results for CN(C)CCCN(C(=O)/C=C/c1cccs1)c1nc2ccc(F)cc2s1 ?
NadD inh: -4.4; SENP1 inh: 2.1; Beta2AR agonist: 27.0; ABHD5 PLIN5 PPI: 38.7*; GRK2 aptamer HTS: 0.0; ABHD5-PLIN5 conf: 20.4; HNF4 counter: 24.3*

What do the screens show for `COc1cc(F)ccc1S(=O)(=O)NCc1cccnc1`?
NadD inh: 1.3; SENP1 inh: 3.0; Beta2AR agonist: 1.7; ABHD5 PLIN5 PPI: -0.4; GRK2 aptamer HTS: 2.0

Results for CCN(Cc1cc(=O)n2ccsc2n1)Cc1nc2cc(OC)c(OC)cc2c(=O)[nH]1 ?
NadD inh: -3.8; SENP1 inh: -5.6; Beta2AR agonist: -3.3; ABHD5 PLIN5 PPI: -5.0; GRK2 aptamer HTS: 6.0

What do the screens show for `Cc1ccc(Cc2c(-c3ccco3)nc3ccc(C)cn23)cc1`?
NadD inh: 10.9; SENP1 inh: -7.8; ABHD5 PLIN5 PPI: 37.2*; ABHD5-PLIN5 conf: 14.2; HNF4 counter: 34.2*

What do the screens show for `CCOc1ccc(C(=O)CC(Sc2ccc(C)cc2)C(=O)O)cc1` (stereo not drawn)?
NadD inh: 2.3; SENP1 inh: 0.0; Beta2AR agonist: 5.9; ABHD5 PLIN5 PPI: 59.6*; GRK2 aptamer HTS: 0.0; ABHD5-PLIN5 conf: 17.2; HNF4 counter: 68.8*

What do the screens show for `COc1ccc(C=C(C(C)=O)C(=O)c2ccccc2)cc1`?
NadD inh: -3.8; SENP1 inh: -2.0; ABHD5 PLIN5 PPI: 39.8*; ABHD5-PLIN5 conf: 51.6*; HNF4 counter: 42.8*

How did Cc1cn([C@H]2C[C@H](O)[C@@H](CCC(=O)NCCN3CCCCC3)O2)c(=O)[nH]c1=O do in these assays?
NadD inh: 1.6; SENP1 inh: -0.4; Beta2AR agonist: -5.1; ABHD5 PLIN5 PPI: -6.4; GRK2 aptamer HTS: 4.0

How did Cc1cnc(C(=O)N(CC(C)C)c2c(N)n(CC(C)C)c(=O)[nH]c2=O)cn1 do in these assays?
NadD inh: 1.0; SENP1 inh: 0.9; Beta2AR agonist: -0.5; ABHD5 PLIN5 PPI: -0.4

Results for CCc1ccc(S(=O)(=O)/N=C2\C=C(Nc3cccc(C(=O)O)c3)C(=O)c3ccccc32)cc1 ?
NadD inh: 19.2; SENP1 inh: 2.2; Beta2AR agonist: 15.7; ABHD5 PLIN5 PPI: -5.2; GRK2 aptamer HTS: 6.0

Results for COc1cccc(/C=C/C(=O)OCC(=O)c2ccc(C)c(C)c2)c1OC ?
NadD inh: -8.5; SENP1 inh: 2.2; Beta2AR agonist: 0.3; ABHD5 PLIN5 PPI: 2.6; GRK2 aptamer HTS: 3.0

What do the screens show for `COc1ccccc1CNC(=O)COC(=O)C1CCN(S(=O)(=O)c2c(Cl)cccc2Cl)CC1`?
NadD inh: -8.8; SENP1 inh: 3.5; Beta2AR agonist: 7.4; ABHD5 PLIN5 PPI: 4.8

How did CC[C@]12c3[nH]c4cc(CCC(=O)N(C)C)ccc4c3CCN1C(=O)[C@@H](CC(=O)NCCC1=CCCCC1)C[C@@H]2C(=O)N1CCN(C(=O)C2CC2)CC1 do in these assays?
NadD inh: 10.4; SENP1 inh: 3.0; Beta2AR agonist: 6.9; ABHD5 PLIN5 PPI: -3.7; GRK2 aptamer HTS: 2.0

Source: PubChem
